Compounds with a hit are over-represented: about 2.8% of the library has one in this group of screens.
Measles CPE – compounds protecting cells from measles virus cytopathic effect, primary screen, measles RdRp inhibitor project, single point, MLSMR library, absorbance. 1.5% of 140,000 active. AID 841, 2007. protection (pct of control), % at 4 µM. Measles virus-infected cells, CPE protection; in the data active means protection mostly above about 24%, no sharp cut-off; inactive means mostly below about 26%
NPY-Y1 antag – NPY-Y1 receptor antagonists, primary screen, cell-based | HEK293-CNG Y1 cells, membrane potential fluorescence; NPY at EC95, then isoproterenol | inhibition, % at 3.6 µM | 1% of 200,000 active;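 active means inhibition above the campaign mean inhibition of all tested compounds plus 3 SD, cut at about 20% in these data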
Target sequence (P25929 whole entry, looked up): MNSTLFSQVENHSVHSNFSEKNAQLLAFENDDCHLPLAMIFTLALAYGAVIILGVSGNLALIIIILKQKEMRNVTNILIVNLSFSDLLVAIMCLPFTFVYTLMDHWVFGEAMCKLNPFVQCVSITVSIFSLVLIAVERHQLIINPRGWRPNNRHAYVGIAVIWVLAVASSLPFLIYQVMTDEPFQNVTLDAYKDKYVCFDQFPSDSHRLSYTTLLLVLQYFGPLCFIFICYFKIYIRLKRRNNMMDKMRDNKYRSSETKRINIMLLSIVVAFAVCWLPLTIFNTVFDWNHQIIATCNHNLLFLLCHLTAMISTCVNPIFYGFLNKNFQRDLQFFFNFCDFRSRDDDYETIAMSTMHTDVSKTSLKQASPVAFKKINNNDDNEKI
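Assay system: HEK293 cells with Y1 receptor plus CNG channel | Probe or stimulus: NPY (25 nM), isoproterenol (1 µM), Ro 20-1724 (25 µM) | Timing: Compound incubation 1 h at room temperature, readout 45 min post-stimulation | Measured by: Membrane-potential fluorescent dye readout | Benchmarks: High control isoproterenol alone, low control NPY with isoproterenol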
NPY-Y2 antag – NPY-Y2 receptor antagonists, primary screen, cell-based; NPY-Y2 expressing cells, antagonist mode; inhibition, % at 2.7 µM; 0.99% of 140,000 active; AID 793, 2007; Neuropeptide Y receptor type 2 (Homo sapiens), P49146; in the data active means inhibition above about 17%
Rad51 HR inh – human RAD51 strand exchange inhibitors, primary screen, biochemical, fluorescence; hRad51 DNA strand exchange, fluorescence dequenching; 0.085% of 200,000 active; inhibition, % at 10 µM; DNA repair protein RAD51 homolog 1 (Homo sapiens), Q06609;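 active means inhibition above 40% at the single screening dose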
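Material: human Rad51–ssDNA filaments; Probe or stimulus: labelled 47-mer dsDNA for strand exchange; Doses: single 10 µM dose; Incubation: 37 °C 15-min filament assembly, 30-min compound preincubation, 15-min exchange; Technique: FRET fluorescence dequenching, excitation 485 nm, emission 520 nm; Measure: Fluorescence-based percent inhibition, control- and blank-normalised; Benchmarks: plate control and blank wells.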
NPY1 pot ag – NPY-Y1 receptor potentiators or agonists, primary screen, cell-based. activation, % at 3.6 µM. Neuropeptide Y receptor type 1 (Homo sapiens), P25929. NPY-Y1 expressing cells, potentiator/agonist activation. 0.37% of 220,000 active. AID 1304, 2008; in the data active means activation above about 33%, passing the limit was not always enough;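 further: cells stimulated with NPY at EC10 then isoproterenol at EC100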
NPY2 pot ag – NPY-Y2 potentiators or agonists, primary screen, cell-based | cells expressing NPY-Y2, potentiator/agonist read-out | 0.45% of 220,000 active | Neuropeptide Y receptor type 2 (Homo sapiens), P49146 | activation, % at 3.6 µM; in the data active means activation above about 27%;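 further: cells stimulated with NPY near EC25 plus isoproterenol at EC100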
Numbers stand for hits; i = inactive; nt = no result given.

SMILES	Measles CPE	NPY-Y1 antag	NPY-Y2 antag	Rad51 HR inh	NPY1 pot ag	NPY2 pot ag
Cc1ccc(-c2n[nH]c(=S)n2/N=C/c2c(C)nn(-c3ccccc3)c2C)cc1	i	i	i	i	i	i
COC(=O)CSc1nnc(-c2ccc(S(=O)(=O)N3CCC(C)CC3)cc2)o1	i	i	i	i	i	i
O=C(NNc1ccc([N+](=O)[O-])cc1)C1CC1c1ccccc1 (centres undefined)	23	i	i	i	i	i
O=C(NNc1ccc([N+](=O)[O-])cc1)C1CC2CCCC(C1)C2=O (centres undefined)	i	i	i	i	i	i
Cc1csc2ncnc(N3CCN(C(=S)Nc4ccc(F)cc4F)CC3)c12	nt	nt	nt	i	i	i
CCOc1ccc(NC(=O)C2C3CCC4C(CCC32)C4(Cl)Cl)cc1 (centres undefined)	nt	i	nt	i	i	i
O=C(O)c1ccccc1C(=O)N1CCN(c2cccc(Cl)c2)CC1	i	i	i	i	i	i
CCN1C(=O)C(CC(=O)NC2CCCCC2)N(CC)C1=O (centres undefined)	50	i	i	i	i	i
CCn1c(SCc2ccccc2)nnc1-c1ccc(S(=O)(=O)N2CCCCC2)cc1	i	i	i	i	i	i
Cc1cc(C)cc(OCC(=O)Nc2ccc3c4c(cccc24)CC3)c1	i	i	i	i	i	i
Cc1cc(C)c2oc(C(=O)Nc3ccc(S(=O)(=O)N4CCC(C)CC4)cc3)cc(=O)c2c1	56	i	i	i	i	i
COc1ccc(C)cc1NC(=O)CSc1nnc(COc2ccc(Cl)cc2)n1Cc1ccco1	nt	i	i	i	i	i
O=C(CSc1nc2ccccc2o1)Nc1nccs1	nt	i	nt	nt	i	i
O=C(CSc1nccc(=O)[nH]1)N1CCN(c2ccccc2)CC1	nt	i	nt	i	i	i
Cc1ccc2nc(-c3ccccn3)c(Nc3ccccc3C)n2c1	nt	i	nt	i	46	36
Cc1nc(-c2ccncc2)sc1C(=O)Nc1ccc(Cl)cc1	nt	i	nt	i	i	i
COc1ccc(C2CC(C(F)(F)F)n3ncc(C(=O)NCC4CCCO4)c3N2)cc1OC (centres undefined)	32	i	i	i	i	i
COc1ccc(-n2nc(C(=O)N3CCN(Cc4ccc5c(c4)OCO5)CC3)c3ccccc3c2=O)cc1	i	i	i	i	i	i
O=C(Nc1ccccc1-c1ccccc1)c1ccc(Cl)c([N+](=O)[O-])c1	i	i	i	i	71.4	29.1
CC[n+]1c(/C=C(\C)SC)sc2ccccc21	i	i	i	i	i	i
CCOc1ccccc1C(=O)N1CCN(c2cccc(Cl)c2)CC1	i	30	17	i	i	i
Cc1[nH]c2ccccc2c1C(=O)CSc1ccc(Cl)cc1	nt	i	nt	nt	i	i
CCN(CC)C(=O)CSc1nc(N)c(C#N)c(-c2cccs2)c1C#N	i	i	i	i	i	i
Nc1ccc(Nc2ccccc2)c(Cl)c1	i	i	i	i	i	i
O=C(NNS(=O)(=O)c1ccccc1)C(O)(c1ccccc1)c1ccccc1	63	i	i	nt	i	i
SMILES	Measles CPE	NPY-Y1 antag	NPY-Y2 antag	Rad51 HR inh	NPY1 pot ag	NPY2 pot ag
Cc1ccc(NC(=O)C2CCN(S(=O)(=O)c3ccc(F)cc3)CC2)cc1	i	i	i	i	113	105
CCCCOc1ccc(C(C)NC(=O)C2CCCN(S(=O)(=O)CC)C2)cc1 (centres undefined)	38	i	i	i	i	i
Oc1c(Cl)cc(Cl)cc1C=Nc1cc(C(F)(F)F)ccc1N1CCc2ccccc2C1	nt	nt	nt	i	i	i
CC(=O)NCCn1c(SCc2cc(F)ccc2F)nc2ccccc2c1=O	41	i	i	i	i	i
CCOC(=O)C1CCCN(C(=O)c2cnn3c(C(F)(F)F)cc(-c4ccccc4)nc23)C1 (centres undefined)	i	22	19	i	i	i
CCOc1ccc(NC(=O)CCCc2cc(-c3ccc(OCC)cc3)on2)cc1	i	i	i	i	i	i
COc1ccc2nc(Nc3nc(C)c(C(C)=O)s3)sc2c1	i	i	i	i	41	34
CCc1nnc(NC(=O)CN2C(=O)c3ccccc3S2(=O)=O)s1	39.5	i	i	i	i	i
CC(Sc1nc(N)c2c3c(sc2n1)CSC(C)(C)C3)C(=O)Nc1ccccc1 (centres undefined)	i	22	53	i	i	i
N#Cc1c(N2CCCCC2)nc(N2CCCCC2)c2c1CCN(Cc1ccccc1)C2	i	23	25	nt	i	i
COC(=O)C1=C(C(=O)OC)SC(=C2C(=S)C(C)(C)N(C(=O)CC(C)C)c3ccccc32)S1	i	i	i	i	i	i
FC(F)(F)c1nnc2ccc(N3CCCC3)nn12	i	i	i	57	i	i
COc1ccccc1N1C(=O)CC(Sc2ccccc2N)C1=O (centres undefined)	nt	nt	nt	i	i	i
CC(C)(C)NCC(O)CON=C1c2ccccc2-c2ccccc21 (centres undefined)	nt	i	nt	nt	104	100
O=C(NC1CCCC1)C(c1cccnc1)N(CCc1ccccc1)C(=O)c1ccco1 (centres undefined)	nt	i	nt	i	i	i
CN(C)C(=O)CSc1nc(-c2ccccc2)nc2c1CCCC2	i	i	i	i	i	i
COc1ccccc1-c1cc(C(F)(F)F)nc(S(C)(=O)=O)n1	i	i	i	nt	i	i
O=C(COc1ccc2ccccc2c1)Nc1ccc2c3c(cccc13)CC2	i	i	21	i	i	i
C[C@@H]1C=C[C@](Cc2ccccc2)(C(=O)NCCc2c[nH]c3ccccc23)N1C(=O)c1ccccc1	i	35	19	i	i	i
O=C(COC(=O)c1cc(Br)ccc1Cl)NC(=O)NCc1ccccc1	i	i	i	i	i	i
CCCn1c2c(c(=N)c3c1CCC3)CCC2	nt	nt	nt	i	i	i
Nc1c(C(O)(C(F)(F)F)C(F)(F)F)cc(C(O)(C(F)(F)F)C(F)(F)F)c2ccccc12	i	i	i	i	48	77
CC(C)(C)C(=O)NNC(=O)c1cnccn1	nt	nt	nt	i	i	i
CCN(Cc1ccccc1)C(c1ccccn1)c1nnnn1C(C)(C)CC (centres undefined)	i	23	26	i	i	i
CCOC(=O)c1cc2c(ccn2C)n1CC(=O)N(Cc1ccccc1)c1ccc(F)cc1	i	i	i	i	i	i
CCn1c(SCc2nnc(-c3ccccc3)o2)nnc1-c1ccc(S(=O)(=O)N2CCCC2)cc1	55	i	i	i	i	i
Cc1cc2ccc(C)c(C)c2nc1SCC(=O)c1cccs1	32	i	i	i	i	i

Bioassay records deposited in PubChem BioAssay by several laboratories.
